In BindingDB's records for doi:10.1021/acs.jnatprod.5b00637 (University of Eastern Piedmont, 2016):
pIC50: −log10 of the molar value.

Target: Signal transducer and activator of transcription 3 (Homo sapiens, UniProt P40763)
Assay: Inhibition of IFN gamma-induced STAT3 (unknown origin) activation in HeLa-STAT3-Luc cells after 6 hrs by luciferase reporter gene assay
Outline: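 HeLa-STAT3-Luc reporter cells (15 × 10⁴ cells/mL, DMEM with 10% FBS, 37 °C, 5% CO2) were preincubated with the compounds at rising concentrations, then stimulated with IFNγ for 6 h. Lysate luciferase is expressed as percent inhibition, with IFNγ-induced activity set as 100%.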

Signal transducer and activator of transcription 3, sequence (P40763 whole entry): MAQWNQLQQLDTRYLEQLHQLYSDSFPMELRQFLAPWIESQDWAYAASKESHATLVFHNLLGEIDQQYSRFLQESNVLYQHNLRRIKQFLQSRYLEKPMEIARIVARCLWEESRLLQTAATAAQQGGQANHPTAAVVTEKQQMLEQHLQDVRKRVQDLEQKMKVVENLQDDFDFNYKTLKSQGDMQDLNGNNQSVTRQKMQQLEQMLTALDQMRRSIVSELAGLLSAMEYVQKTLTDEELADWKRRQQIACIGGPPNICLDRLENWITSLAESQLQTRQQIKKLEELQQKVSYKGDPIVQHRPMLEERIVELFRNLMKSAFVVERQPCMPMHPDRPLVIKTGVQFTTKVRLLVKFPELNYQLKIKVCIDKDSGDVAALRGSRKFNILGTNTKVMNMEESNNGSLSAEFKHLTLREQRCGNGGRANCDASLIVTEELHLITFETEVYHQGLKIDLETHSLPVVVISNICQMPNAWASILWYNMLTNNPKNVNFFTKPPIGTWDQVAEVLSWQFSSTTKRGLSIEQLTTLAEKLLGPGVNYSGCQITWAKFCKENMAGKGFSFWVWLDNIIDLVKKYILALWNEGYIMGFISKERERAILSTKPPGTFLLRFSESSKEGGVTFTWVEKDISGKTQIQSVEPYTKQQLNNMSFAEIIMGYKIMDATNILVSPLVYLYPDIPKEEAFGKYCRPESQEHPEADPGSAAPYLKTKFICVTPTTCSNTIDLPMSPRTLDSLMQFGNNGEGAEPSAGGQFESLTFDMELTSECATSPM

For `CC(C)=CC(=O)C[C@H](C)c1ccc(C)cc1` [(+)-(S)-ar-turmerone], the pIC50 was 4.85.
